# Source: ChEMBL document CHEMBL4513216, “Probing the Open Global Health Chemical Diversity Library for Multistage-Active Starting Points for Next-Generation Antimalarials” (ACS Infect Dis, 2020)
# Experiment: Toxicity liver stage against HepG2, at 10uM
# Format: cell-based
# Design: test concentration 10 uM, cell line HepG2-A16-CD81EGFP
# Details: human, HepG2-A16-CD81EGFP cells; read-out: INHIBITION
# Outline: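 Uninfected HepG2-A16-CD81EGFP cells, 3 × 10^3 per well, 1536-well, plated on prespotted compound at 10 μM final, parasite-free screening media added to match infected plates; puromycin 10 μM positive, DMSO 0.5% negative; run in parallel with 48 h PbLuc assay at 37 °C, 5% CO2; viability by CellTiter-Glo luminescence, normalized to controls.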
structure (smiles),measurement,value
Cc1nn(Cc2ccc(F)cc2)c2[nH]nc(N)c12,cytotoxicity at 10 µM,1.11%
O=C([C@@H]1CCCN1c1nccc(Nc2ccccc2)n1)N1CCCCC1,cytotoxicity at 10 µM,0.325%
CCCn1nnc2c(sc3nc(N4CCOCC4)c4c(c32)CCC4)c1=O,cytotoxicity at 10 µM,1.74%
CCCc1nc2c(c(C)c(C)n2Cc2ccncc2)c(N)c1CC,cytotoxicity at 10 µM,14.3%
COCCn1ccc2c(C(=O)Nc3nc4c(s3)CCC4)cccc21,cytotoxicity at 10 µM,1.82%
Cc1cc(CN2CCC(CNS(=O)(=O)c3ccc(Br)s3)CC2)c(C)o1,cytotoxicity at 10 µM,-2.72%
Cc1cc(N2CCCC2)nc(CNS(=O)(=O)Cc2ccccc2)n1,cytotoxicity at 10 µM,7.48%
CN(C)c1cnnc(N2CCN(C(=O)CCC3CCCCC3)CC2)c1,cytotoxicity at 10 µM,-1.65%
COC(=O)CCC(=O)N1CCc2nc(C(=O)N(C)C)sc2CC1,cytotoxicity at 10 µM,18.7%
CC1N(C)C(=O)COC12CCN(C(=O)Cc1ccsc1)CC2 (centres undefined),cytotoxicity at 10 µM,2.81%
COc1nn(C)c2c1CCCN(S(=O)(=O)c1cccc(C)c1)C2,cytotoxicity at 10 µM,-133%
c1coc(CN2CCc3ncnc(C4CCOC4)c3CC2)c1 (centres undefined),cytotoxicity at 10 µM,10.2%
COCc1ncn2c1CN(S(=O)(=O)c1ccc(C)cc1)CC2,cytotoxicity at 10 µM,-1.18%
COC(=O)c1ccc(C2SCC(=O)Nc3ccsc32)cc1 (centres undefined),cytotoxicity at 10 µM,-6.79%
CSC1=Nc2c(cnn2-c2cccc(Cl)c2)C2=NCCCN12,cytotoxicity at 10 µM,4.81%
O=C(Cn1cc(-c2ccccc2)ncc1=O)Nc1ncc[nH]1,cytotoxicity at 10 µM,5.89%
CC(=O)Nc1ccc(-n2ccc3nc(N4CCCC4)ncc3c2=O)cc1,cytotoxicity at 10 µM,2.24%
O=c1[nH]c2c(c(=O)n1C1CCCCC1)CCC2Nc1ccccc1Cl (centres undefined),cytotoxicity at 10 µM,-10.4%
Cc1cc(C)n(C2=NC(NCCCO)c3c(sc4c3CCCC4)N2)n1 (centres undefined),cytotoxicity at 10 µM,14%
COc1ccc(-n2nnnc2C(C)(C)Nc2ccc(C)cc2C)cc1,cytotoxicity at 10 µM,52.4%
CSCc1cccc(S(=O)(=O)NCc2cnn(C)c2C)c1,cytotoxicity at 10 µM,13.7%
Cc1ccc(S(=O)(=O)N2C[C@H]3C[C@H](NC(=O)c4cnn(C)c4)[C@H]3C2)cc1,cytotoxicity at 10 µM,76.4%
COc1ccccc1CNc1ncc(-c2cc(C)no2)c(C(C)C)n1,cytotoxicity at 10 µM,8.49%
CCc1c(C)nc2cc(C3CCN(Cc4cccc(F)c4)C3)nn2c1O (centres undefined),cytotoxicity at 10 µM,-6.43%
Cc1cc(-c2cnc(NC3CCCC3)nc2-c2ccoc2C)on1,cytotoxicity at 10 µM,45.7%
O=C(CCNCc1cccc(O)c1)N1CCc2sccc2C1,cytotoxicity at 10 µM,16%
Fc1cccc(C(NCc2ncc[nH]2)c2ccccc2)c1 (centres undefined),cytotoxicity at 10 µM,1.35%
Cc1ncsc1COC(=O)c1cccc2c1OCCO2,cytotoxicity at 10 µM,1.37%
CN(CCOc1cccc(S(C)(=O)=O)c1)c1ccccc1,cytotoxicity at 10 µM,2.3%
CS(=O)(=O)NC1CCN(Cc2coc(-c3ccc(Cl)cc3)n2)CC1,cytotoxicity at 10 µM,-41.9%
CC(C)Sc1ccc(C(C)Nc2nc3c(cnn3C)c(=O)[nH]2)cc1 (centres undefined),cytotoxicity at 10 µM,21.4%
CC(C)n1nc2c(cc1=O)CN(Cc1nc(-c3ccoc3)no1)CC2,cytotoxicity at 10 µM,10.2%
CC(C)Oc1ccc(C(=O)NCc2ccnc(N3CCCC3)c2)cn1,cytotoxicity at 10 µM,47.3%
Cc1noc(C)c1CN(C)Cc1csc(-c2ccc(F)cc2)n1,cytotoxicity at 10 µM,27.8%
Cc1cc(CNCC2(O)CCOCC2)ccc1F,cytotoxicity at 10 µM,6.71%
O=C1CCC(=O)N1CCN1CCN(c2cc(F)ccc2F)CC1,cytotoxicity at 10 µM,9.44%
Cc1ccc(S(=O)(=O)NCCNC(=O)c2cncnc2C)cc1,cytotoxicity at 10 µM,-1.51%
CC(C)Oc1ncc(C(=O)N2CCc3ccc(O)cc3C2)cc1Cl,cytotoxicity at 10 µM,1.61%
Cc1noc(C)c1CNC(=O)N(C1CC1)C(C)c1ccco1 (centres undefined),cytotoxicity at 10 µM,5.68%
CCCNC(=O)CCNC1CSCCc2ccccc21 (centres undefined),cytotoxicity at 10 µM,-0.421%
CCC(C)(NCC(=O)NC(C)C)c1nc(C)cs1 (centres undefined),cytotoxicity at 10 µM,-2.06%
O=C(NCC1(CO)CC1)c1nnn(-c2ccc(F)cc2)c1C1CC1,cytotoxicity at 10 µM,-1.06%
Cc1cccc(NC(=O)[C@@H]2CCCN2CC(=O)Nc2ccccc2)n1,cytotoxicity at 10 µM,2.45%
O=C(Nc1ccc(OCc2cccc(F)c2)c(F)c1)C1COCCO1 (centres undefined),cytotoxicity at 10 µM,74.4%
COc1ccc(NC(C)C(=O)N2CCCC2)cn1 (centres undefined),cytotoxicity at 10 µM,-4.96%
Cc1nc(C2CCCN(C(=O)c3cc(C)sc3C)C2)no1 (centres undefined),cytotoxicity at 10 µM,6.86%
Cc1ccccc1CN(C)C(=O)CN1CCCCC1Cn1cncn1 (centres undefined),cytotoxicity at 10 µM,8.44%
CC(=O)c1c(F)cccc1N1CCC(NS(=O)(=O)c2ccccc2)CC1,cytotoxicity at 10 µM,53.4%
CCN(CC)c1ccc(NS(=O)(=O)c2cccnc2)cn1,cytotoxicity at 10 µM,3.8%
Cc1cc(N2CCC(N(C)C(=O)c3ccc(C#N)cc3)CC2)nc(C)n1,cytotoxicity at 10 µM,26.7%
Cc1cnc(CN2CCN(c3nc(C)cs3)C(C)C2)cn1 (centres undefined),cytotoxicity at 10 µM,2.74%
CCOC(C)c1noc(CN2CCN(c3ccncc3)CC2)n1 (centres undefined),cytotoxicity at 10 µM,-10.6%
CCS(=O)(=O)c1ccc2c(c1)OCCO2,cytotoxicity at 10 µM,-1.38%
COc1cccc(CNc2cc(C)nc(-c3ccncc3)n2)c1O,cytotoxicity at 10 µM,59.1%
COCCOc1ccc(CNc2nc3ccccc3nc2N)cn1,cytotoxicity at 10 µM,33.9%
CN(C(=O)Cc1coc(-c2ccccc2)n1)C1(C#N)CCC1,cytotoxicity at 10 µM,6.41%
Cc1cc(NCC2CCN(c3ccccc3)C2)n2ncnc2n1 (centres undefined),cytotoxicity at 10 µM,67%
Cc1cc(C(=O)NCCN2CCCCCC2)nn1C(C)(C)C,cytotoxicity at 10 µM,2.45%
Cc1noc(-c2cccnc2N(C)Cc2ccc([S+](C)[O-])cc2)n1 (centres undefined),cytotoxicity at 10 µM,46%
CCN1CCCN(C(=O)c2ccc(NC(=O)CC(C)C)c(C)c2)CC1,cytotoxicity at 10 µM,-8.04%
CCc1cc(NCc2ccc(-n3cncn3)c(C)c2)n(C)n1,cytotoxicity at 10 µM,-52.6%
CC(=O)Nc1sccc1C(=O)C(C)(C)C,cytotoxicity at 10 µM,-44.7%
Brc1cc2c(cc1CN1CCC(N3CCCCC3)CC1)OCCO2,cytotoxicity at 10 µM,50.1%
COc1cc(N2CC[C@@H]3[C@@H](CC2)OCCN3CC2CC2)ncn1,cytotoxicity at 10 µM,-107%
COc1ccc(CN2CCC3(CC(C(=O)NCC(C)C)=NO3)C2)cc1 (centres undefined),cytotoxicity at 10 µM,11%
CC(C)CNC(=O)C1=NOC2(CCN(Cc3ccc(C(C)C)cc3)C2)C1 (centres undefined),cytotoxicity at 10 µM,32.3%
O=C(OCc1ccccc1)N1CC[C@H]2CC(CO)O[C@@H]2C1 (some centres undefined),cytotoxicity at 10 µM,-97.7%
c1ccc(NCc2cnc3n2CCN(C2CCOC2)CC3)nc1 (centres undefined),cytotoxicity at 10 µM,-70.5%
c1nc2n(c1CN1CCCC1)CCN(C1CCOCC1)CC2,cytotoxicity at 10 µM,-71.1%
Cc1ccc(NC(=O)N2CC(C(=O)NC(C)C)C3(CCOCC3)C2)cc1 (centres undefined),cytotoxicity at 10 µM,-74.3%
Cc1nc(CCNC(=O)c2cc(C(C)C)nn2C)sc1C,cytotoxicity at 10 µM,22.4%
CSCC(C)NCc1ccc2[nH]c(C)c(C)c2c1 (centres undefined),cytotoxicity at 10 µM,-0.369%
O=C(NCCC1CCCCO1)c1coc(COc2ccc(F)cc2)n1 (centres undefined),cytotoxicity at 10 µM,1.1%
Cc1cnc(N2Cc3cnn(Cc4ccc(F)cc4)c3C2)nc1N(C)C,cytotoxicity at 10 µM,6.02%
Cc1cc(C)cc(CCC(=O)N2CCN(c3cc(C)nc(N)n3)CC2)c1,cytotoxicity at 10 µM,-38.7%
Cc1nc[nH]c1CN1CCCN(c2nc3ccccc3s2)CC1,cytotoxicity at 10 µM,33%
COC[C@H]1CCCN1c1nccc(-c2cnn(-c3ccccc3C)c2)n1,cytotoxicity at 10 µM,8.63%
CCCn1ncc(-c2ccnc(NC3CC(C)(C)NC(C)(C)C3)n2)c1C,cytotoxicity at 10 µM,4.84%
COc1ccccc1OCCCc1cncc(C(N)=O)c1,cytotoxicity at 10 µM,-115%
COc1cc(CN2CCCC2)ccc1Oc1ncccc1C(F)(F)F,cytotoxicity at 10 µM,0.96%
Nc1nccc(N2CCC(c3cc(Cc4ccccc4)n[nH]3)CC2)n1,cytotoxicity at 10 µM,38.9%
CNc1cc(C)nc(NCc2cc(C)cc3c(C)c(C)[nH]c23)n1,cytotoxicity at 10 µM,-29%
COc1cc(Cl)cc(CN2CCCC(N3CCCC3)C2)c1OC (centres undefined),cytotoxicity at 10 µM,-3.88%
CCc1nccn1CCNC1CCN(c2nc3ccc(Cl)cc3s2)CC1,cytotoxicity at 10 µM,28.8%
O=C(CCN1CCCCO1)NCc1cn2c(n1)SCC2,cytotoxicity at 10 µM,6.49%
c1nc(NCc2cc3n(n2)CCN(C2CCCCC2)C3)c2nc[nH]c2n1,cytotoxicity at 10 µM,24.2%
COc1cccc(OC)c1CN1CC(=O)N(c2ccc(C)cc2)CC1C (centres undefined),cytotoxicity at 10 µM,1.64%
O=C(CN1CCOCC1)N(c1ccccc1)c1ccccc1,cytotoxicity at 10 µM,-11.8%
CN1CC(c2ccccc2)CC2(CCN(C(=O)c3cccnn3)CC2)C1 (centres undefined),cytotoxicity at 10 µM,-8.92%
CNC(=O)c1cn2cc(-c3cccc(Cl)c3)n(CC=C(C)C)c(=O)c2n1,cytotoxicity at 10 µM,-52.8%
COc1ccccc1CN1C(=O)O[C@@H]2CN(C(C)C)C[C@@H]21,cytotoxicity at 10 µM,3.99%
CC(C)N(CCNc1nc(C2CCCC2)nc2c1cnn2C)C(C)C,cytotoxicity at 10 µM,5.29%
CCC[C@H]1CN(S(=O)(=O)N(C)Cc2ccccc2)C[C@@H]1N,cytotoxicity at 10 µM,-138%
Cn1ncc(-c2cc(-c3cccc(O)c3)nc(N)c2C#N)c1C1CC1,cytotoxicity at 10 µM,79.1%
CCn1cc(NC(=O)c2cccc(CN3C[C@@H](C)O[C@@H](C)C3)c2)nn1,cytotoxicity at 10 µM,1.31%
COc1cc(CNCc2ccnc(N3CCCCC3)c2)cc(OC)c1,cytotoxicity at 10 µM,28.9%
CN(C)c1ccc(NC(=O)NCC2CCOC2)cn1 (centres undefined),cytotoxicity at 10 µM,-6.8%
CSc1ccc(CNC(c2ccccc2)c2nccn2C)cc1 (centres undefined),cytotoxicity at 10 µM,2.39%
N#Cc1ccc(N2CCN(C(=O)c3cc(C4CC4)[nH]n3)CC2)c(F)c1,cytotoxicity at 10 µM,1.94%
CC(=O)Nc1nc(C(=O)Nc2ccc(N3CCCCC3)nc2)cs1,cytotoxicity at 10 µM,9.46%
CCCc1ccc(C(=O)N2Cc3c(Cn4ccnc4)nn(C)c3C2)cc1,cytotoxicity at 10 µM,-73%
COCCN1C[C@H]2CCC[C@@H](CNc3ncccn3)[C@H]2C1,cytotoxicity at 10 µM,-112%
Fc1cnc(N2C[C@H]3CCC[C@@]3(COc3ccccn3)C2)nc1,cytotoxicity at 10 µM,15.6%
c1cnn(C[C@@H]2C[C@@H]3CN(CC4CC4)CC[C@@H]3N2c2nccs2)c1,cytotoxicity at 10 µM,9.1%
COCC1CC2(CCN(C(C)=O)CC2)CN1Cc1csc(C)n1 (centres undefined),cytotoxicity at 10 µM,9.19%
CC(C)CCN1C2(CCN(Cc3nccs3)C2)c2ccccc2S1(=O)=O (centres undefined),cytotoxicity at 10 µM,-65%
c1cncc(COCC2CC[C@H]3[C@H](CCN3CC3CCOCC3)O2)c1 (some centres undefined),cytotoxicity at 10 µM,-71.4%
CN(Cc1ccco1)[C@@H]1CN(Cc2ccc(F)cc2)[C@@H]2CCCO[C@H]12,cytotoxicity at 10 µM,-70.6%
O=C(c1ccco1)N1CCCC2(CN(Cc3ccsc3)CCO2)C1 (centres undefined),cytotoxicity at 10 µM,-2.37%
